Experimental data reported in ChEMBL document CHEMBL1131636, “Conformationally constrained analogues of the muscarinic agonist 3-(4-(methylthio)-1,2,5-thiadiazol-3-yl)-1,2,5,6-tetrahydro-1-methylpyr idine. Synthesis, receptor affinity, and antinociceptive activity” (J Med Chem, 1998).

Experiments:
[1] = target: T1, Muscarinic acetylcholine receptor M1 (Homo sapiens, UniProt P11229); assay: (§1) Compound was evaluated for its ability to displace [3H]N-methylscopolamine ([3H]NMS) binding to cloned CHO cell lines expressing Muscarinic acetylcholine receptor M1; type: cell-based
T1 sequence (P11229 whole entry): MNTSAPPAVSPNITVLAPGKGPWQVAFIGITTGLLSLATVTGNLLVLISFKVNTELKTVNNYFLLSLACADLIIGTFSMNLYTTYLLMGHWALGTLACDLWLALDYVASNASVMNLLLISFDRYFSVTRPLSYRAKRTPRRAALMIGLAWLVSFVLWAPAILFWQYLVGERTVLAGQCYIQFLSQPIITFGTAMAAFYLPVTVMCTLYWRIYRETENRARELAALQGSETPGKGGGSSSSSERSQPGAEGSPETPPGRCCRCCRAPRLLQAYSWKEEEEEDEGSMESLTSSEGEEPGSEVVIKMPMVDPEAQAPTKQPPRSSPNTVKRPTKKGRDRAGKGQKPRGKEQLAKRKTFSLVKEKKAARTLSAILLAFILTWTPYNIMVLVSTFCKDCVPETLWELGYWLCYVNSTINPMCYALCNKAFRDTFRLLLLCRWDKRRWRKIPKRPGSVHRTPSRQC

[2] = target: Muscarinic acetylcholine receptor; assay: In vitro Binding affinity was measured on Muscarinic acetylcholine receptor on rat brain membranes using [3H]oxotremorine-M; parameters: species or system Membrane
Outline: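 Rat brain homogenate washed by 40000g centrifugation and resuspended in Hepes pH 7.4. Incubated with 1.0 nM (final) [3H]Oxo-M for 30 min at 25 °C. […] Filtered on glass fiber, washed with ice-cold buffer, scintillation counted. IC50 from at least four concentrations in triplicate, Hill equation.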

[3] = target: T2, Muscarinic acetylcholine receptor M4 (Homo sapiens, UniProt P08173); assay: Compound was evaluated for its ability to displace [3H]- N-methyl-scopolamine ([3H]-NMS) binding to cloned CHO cell lines expressing Muscarinic acetylcholine receptor M4; type: cell-based
T2 sequence (P08173 whole entry): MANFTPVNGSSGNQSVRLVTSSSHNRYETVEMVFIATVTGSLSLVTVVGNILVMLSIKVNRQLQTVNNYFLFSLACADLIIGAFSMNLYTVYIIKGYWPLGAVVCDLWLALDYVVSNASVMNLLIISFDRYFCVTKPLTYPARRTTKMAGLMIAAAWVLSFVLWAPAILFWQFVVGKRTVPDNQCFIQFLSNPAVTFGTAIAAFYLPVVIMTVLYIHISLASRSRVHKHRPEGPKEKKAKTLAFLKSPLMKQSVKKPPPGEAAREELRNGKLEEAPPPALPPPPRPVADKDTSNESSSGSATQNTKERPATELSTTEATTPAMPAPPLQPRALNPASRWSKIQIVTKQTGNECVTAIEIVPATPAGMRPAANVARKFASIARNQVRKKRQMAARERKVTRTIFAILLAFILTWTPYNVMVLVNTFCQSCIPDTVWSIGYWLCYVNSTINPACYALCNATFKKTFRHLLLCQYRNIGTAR

[4] = target: T3, Muscarinic acetylcholine receptor M2 (Homo sapiens, UniProt P08172); assay: Compound was evaluated for its ability to displace [3H]- N-methyl-scopolamine ([3H]NMS) binding to cloned CHO cell lines expressing Muscarinic acetylcholine receptor M2; type: cell-based
T3 sequence (P08172 whole entry): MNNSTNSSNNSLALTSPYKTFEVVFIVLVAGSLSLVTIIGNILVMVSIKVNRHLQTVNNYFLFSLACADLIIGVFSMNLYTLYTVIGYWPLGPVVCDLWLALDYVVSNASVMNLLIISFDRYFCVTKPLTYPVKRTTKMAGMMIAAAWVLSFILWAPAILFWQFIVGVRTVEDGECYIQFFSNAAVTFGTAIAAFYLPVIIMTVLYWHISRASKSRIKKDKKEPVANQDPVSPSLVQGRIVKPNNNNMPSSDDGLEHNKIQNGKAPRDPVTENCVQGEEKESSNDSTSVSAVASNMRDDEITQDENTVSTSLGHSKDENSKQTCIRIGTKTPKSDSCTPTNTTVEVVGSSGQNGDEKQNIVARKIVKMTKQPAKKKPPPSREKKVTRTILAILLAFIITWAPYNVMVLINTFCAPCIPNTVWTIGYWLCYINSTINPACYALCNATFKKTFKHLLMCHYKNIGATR

[5] = target: T4, Muscarinic acetylcholine receptor M5 (Homo sapiens, UniProt P08912); assay: Compound was evaluated for its ability to displace [3H]- N-methyl-scopolamine ([3H]NMS) binding to cloned CHO cell lines expressing Muscarinic acetylcholine receptor M5; type: cell-based
T4 sequence (P08912 whole entry): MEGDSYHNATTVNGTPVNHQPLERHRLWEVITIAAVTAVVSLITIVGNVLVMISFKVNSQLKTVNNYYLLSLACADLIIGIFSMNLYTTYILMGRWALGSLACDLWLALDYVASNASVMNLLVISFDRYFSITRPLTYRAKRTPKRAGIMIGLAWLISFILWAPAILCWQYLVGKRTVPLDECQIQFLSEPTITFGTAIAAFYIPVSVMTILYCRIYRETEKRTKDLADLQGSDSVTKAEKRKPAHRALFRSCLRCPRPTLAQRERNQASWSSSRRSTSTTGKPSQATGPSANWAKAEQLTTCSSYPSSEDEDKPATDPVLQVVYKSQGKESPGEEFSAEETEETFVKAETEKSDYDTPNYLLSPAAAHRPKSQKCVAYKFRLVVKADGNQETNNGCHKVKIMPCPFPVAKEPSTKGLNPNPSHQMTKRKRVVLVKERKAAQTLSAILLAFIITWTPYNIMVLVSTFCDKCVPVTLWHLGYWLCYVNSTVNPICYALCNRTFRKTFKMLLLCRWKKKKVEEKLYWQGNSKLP

[6] = test system: Mus musculus; assay: Compound was tested for its ability to induce tremors in mice subcutaneous administration; type: functional; conditions: sc
Outline: (§2)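 Mice dosed sc, scored just before the 30-min postdrug grid-shock test. Salivation or tremor rated 0–3 per animal. Scores multiplied by number of mice, summed per group (n = 10), and expressed as % of maximum sum (30). ED50 derived.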

[7] = target: Muscarinic acetylcholine receptor M3 (Homo sapiens, UniProt P20309); assay: Compound was evaluated for its ability to displace [3H]N-methylscopolamine ([3H]NMS) binding to cloned CHO cell lines expressing Muscarinic acetylcholine receptor M3; type: cell-based
Chain of Muscarinic acetylcholine receptor M3 (P20309 whole entry): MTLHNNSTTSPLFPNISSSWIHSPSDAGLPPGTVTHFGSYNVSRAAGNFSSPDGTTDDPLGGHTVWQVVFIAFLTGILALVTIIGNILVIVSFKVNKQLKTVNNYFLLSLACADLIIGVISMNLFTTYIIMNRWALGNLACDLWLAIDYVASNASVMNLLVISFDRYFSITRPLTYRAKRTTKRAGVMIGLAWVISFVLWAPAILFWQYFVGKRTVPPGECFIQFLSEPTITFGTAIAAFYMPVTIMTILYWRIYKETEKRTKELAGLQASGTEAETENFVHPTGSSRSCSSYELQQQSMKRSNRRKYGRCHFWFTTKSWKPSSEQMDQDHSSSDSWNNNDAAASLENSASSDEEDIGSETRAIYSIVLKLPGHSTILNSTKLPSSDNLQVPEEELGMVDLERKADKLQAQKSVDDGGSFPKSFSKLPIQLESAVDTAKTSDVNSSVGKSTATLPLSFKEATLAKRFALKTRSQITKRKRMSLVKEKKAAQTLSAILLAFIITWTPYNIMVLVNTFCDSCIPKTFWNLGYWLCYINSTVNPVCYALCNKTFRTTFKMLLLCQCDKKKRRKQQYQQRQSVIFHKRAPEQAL

[8] = test system: Mus musculus; assay: Compound was tested for its ability to induce salivation in mice upon subcutaneous administration; type: functional; conditions: sc; outline: as §2
[9] = test system: Mus musculus; assay: In vivo antinociceptive activity was measured using mouse grid shock (MGS) assay in mice upon subcutaneous administration; type: functional; conditions: sc
Outline: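 Mice dosed sc by body weight, then shocked via stainless steel grid floor 30 min later. Vocalization detected acoustically. Percent increase in latency = (postdrug − predrug)/(cutoff − predrug) × 100 per animal, averaged per dose. Ten mice per dose and for controls. ED50 derived.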

[10] = target: T1, Muscarinic acetylcholine receptor M1; assay: as §1; type: cell-based; remark: listed apart in the source
Outline: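 Membranes from CHO cells expressing cloned m1 receptor, prepared in 20 mM sodium phosphate pH 7.4 (200g spin, then 40000g for 45 min at 4 °C; stored −80 °C). 23–45 μg protein incubated with [3H]NMS (5 nM as added) and test compound for 2 h. WGA-coated SPA beads added, counted after a further 2 h.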

[11] = target: Muscarinic acetylcholine receptor; assay: In vitro Binding affinity was measured against Muscarinic acetylcholine receptor on rat brain membranes using [3H]oxotremorine-M

| Compound | IC50 [2] | IC50 [10] | IC50 [1] | IC50 [3] | IC50 [4] | IC50 [5] | ED50 [6] | IC50 [7] | ED50 [8] | ED50 [9] | IC50 [11] |
| --- | --- | --- | --- | --- | --- | --- | --- | --- | --- | --- | --- |
| CN1CCC2=C(C1)c1nsnc1SC2 | 0.0278 µM |  | 20.5 µM | 14.5 µM | 2.2 µM | 23 µM | > 30 mg/kg | 9.7 µM | 13 mg/kg | 10.4 mg/kg |  |
| CSc1nsnc1C1=C(C)CCN(C)C1 | > 0.5 µM |  | > 100 µM | > 100 µM | 100 µM | 100 µM | > 30 mg/kg | > 100 µM | > 30 mg/kg | > 30 mg/kg |  |
| COC(=O)C1=CCCN(C)C1 [ARECOLINE] |  |  |  |  |  |  | 15 mg/kg |  | 15 mg/kg | 16 mg/kg |  |
| O=C1CCCN1CC#CCN1CCCC1 [OXOTREMORINE] |  |  | 9 µM | 5 µM | 0.4 µM | 8 µM | 0.2 mg/kg | 17 µM | 0.2 mg/kg | 0.038 mg/kg | 0.005 µM |

Continued, in another order:

| IC50 [2] | IC50 [10] | Compound | IC50 [1] | IC50 [3] | IC50 [4] | IC50 [5] | ED50 [6] | IC50 [7] | ED50 [8] | ED50 [9] | IC50 [11] |
| --- | --- | --- | --- | --- | --- | --- | --- | --- | --- | --- | --- |
| 0.0445 µM |  | c1cc2nsnc2c2c1CCNC2 | 100 µM | 100 µM | 6.7 µM | 100 µM | 6.4 mg/kg | 100 µM | 5.1 mg/kg | 4.4 mg/kg |  |
| 0.0045 µM | 1.8 µM | CSc1nsnc1C1=CCCN(C)C1 |  | 1.2 µM | 0.48 µM | 2.1 µM | > 10 mg/kg | 1.6 µM | 6 mg/kg | 4 mg/kg |  |
| 0.0355 µM |  | C1Cc2sc3nsnc3c2CN1 |  |  |  |  | 15.8 mg/kg |  | 8.8 mg/kg | 4.6 mg/kg |  |
| 0.0076 µM |  | CSc1nsnc1C1=CCCNC1 |  |  |  |  | 4.5 mg/kg |  | 7.4 mg/kg | 1.8 mg/kg |  |
